Laboratory results: ChEMBL document CHEMBL1149900, “ent-Labdane diterpenoid lactone stereoisomers from Andrographis paniculata” (2008)

Tested on: HL-60
Experiment: Antiproliferative activity against human HL60 cells by trypan blue assay
Format: functional
How it was run: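 HL-60 cells seeded at 1 × 10^5 cells/mL, exposed to test compound at 5, 10, 20, 40 or 60 µM for 3 days. Viable growth scored by trypan blue staining, with total cells counted on a hemocytometer. GI50 taken as the concentration halving cell growth. Reported as mean ± SD of three independent experiments, with adriamycin as positive control.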

## C=C1CC[C@@H]2[C@](C)(CO)[C@H](O)CC[C@@]2(C)[C@@H]1CC/C(=C/CO)C(=O)O
  GI50: 22.4 µM

## C=C1CC[C@H]2[C@@](C)(CCC(=O)[C@@]2(C)CO)[C@@H]1/C=C/C1=CCOC1=O
  GI50: 19.2 µM

## C=C1CC[C@@H]2[C@](C)(CO)[C@H](O)CC[C@@]2(C)[C@@H]1C[C@H](O)[C@@H]1C(=O)OC[C@H]1O
  GI50: 24.4 µM

## C=C1CC[C@@H]2[C@](C)(CO)[C@H](O)CC[C@@]2(C)[C@@H]1C[C@@H](O)[C@H]1C(=O)OC[C@H]1O
  GI50: 26.6 µM

## C=C1CC[C@@H]2[C@](C)(CO)[C@H](O)CC[C@@]2(C)[C@@H]1C/C=C1/C(=O)OC[C@H]1O [ANDROGRAPHOLIDE]
  GI50: 9.33 µM

## C=C1CC[C@@H]2[C@](C)(CO)[C@H](O)CC[C@@]2(C)[C@@H]1CCO
  GI50: 24.9 µM

## C=C1[C@@H](CCC2=CCOC2=O)[C@]2(C)CC[C@@H](O)[C@@](C)(CO)[C@H]2C[C@@H]1O
  GI50: 25.2 µM

## C=C1CC[C@@H]2[C@](C)(CO)[C@H](O)CC[C@@]2(C)[C@@H]1C/C=C1\C(=O)OC[C@H]1O
  GI50: 6.3 µM

## C=C1CC[C@@H]2[C@](C)(CO)CCC[C@@]2(C)[C@@H]1CCC1=CCOC1=O [ANDROGRAPANIN]
  GI50: 20 µM

## C=C1CC[C@@H]2[C@](C)(CO)[C@H](O)CC[C@@]2(C)[C@@H]1/C=C/C(=O)O
  GI50: 28.8 µM

## C=C1CC[C@@H]2[C@](C)(CO[C@@H]3O[C@H](CO)[C@@H](O)[C@H](O)[C@H]3O)[C@H](O)CC[C@@]2(C)[C@@H]1C/C=C1/C(=O)OC[C@H]1O [ANDROGRAPHISIDE]
  GI50: 28.8 µM

## COc1cccc2c1C(=O)c1c(O)c3c(c(O)c1C2=O)C[C@@](O)(C(=O)CO)C[C@@H]3O[C@H]1C[C@H](N)[C@H](O)[C@H](C)O1 [DOXORUBICIN]
  GI50: 0.018 µM

## C=C1CC[C@@H]2[C@](C)(CO)CCC[C@@]2(C)[C@@H]1CC/C(=C/CO)CO
  GI50: 20.4 µM

## C=C1CC[C@@H]2[C@](C)(CO)[C@H](O)CC[C@@]2(C)[C@@H]1/C=C/C1=CC(OC)OC1=O (some centres undefined)
  GI50: 26.4 µM

## C=C1CC[C@@H]2[C@](C)(CO[C@@H]3O[C@H](CO)[C@@H](O)[C@H](O)[C@H]3O)CCC[C@@]2(C)[C@@H]1CCC1=CCOC1=O [NEOANDROGRAPHOLIDE]
  GI50: 26.7 µM

## C=C1[C@H](O)C[C@@H]2[C@](C)(CO)[C@H](O)CC[C@@]2(C)[C@@H]1CCC1=CCOC1=O
  GI50: 22.5 µM

## C=C1CC[C@@H]2[C@](C)(CO)[C@H](O)CC[C@@]2(C)[C@@H]1/C=C/C1=CCOC1=O
  GI50: 25.6 µM

## C=C1CC[C@H]2[C@@](C)(CCC(=O)[C@@]2(C)CO)[C@@H]1CCC1=CCOC1=O
  GI50: 22.8 µM

## C=C1CC[C@@H]2[C@](C)(CO)[C@H](O)CC[C@@]2(C)[C@@H]1CCC1=CCOC1=O [DEOXYANDROGRAPHOLIDE]
  GI50: 25.5 µM
